Measurements published in ChEMBL document CHEMBL4342509, “New 8-Nitroquinolinone Derivative Displaying Submicromolar in Vitro Activities against Both Trypanosoma brucei and cruzi” (ACS Med Chem Lett, 2020).

Key:
Leishmania infantum = experiment: Antileishmanial activity against Leishmania infantum MHOM/MA/67/ITMAP-263 axenic amastigotes expressing luciferase plasmid assessed as reduction in parasite viability incubated for 48 hrs by Steady Glow reagent based luminescence assay; type: functional, organism-based; conditions: MHOM/MA/67/ITMAP-263, 48 h
HepG2 [1] = experiment: Cytotoxicity against human HepG2 cells assessed as reduction in cell viability incubated for 72 hrs by MTT assay; type: cell-based; conditions: hepg2, 72 h
[2] = Selectivity index, ratio of CC50 for human HepG2 cells to EC50 for Trypanosoma brucei brucei trypomastigotes AnTat 1.9; type: toxicity; conditions: read-out: Ratio CC50/EC50
[3] = test system: Trypanosoma brucei brucei; experiment: Antitrypanosomal activity against Trypanosoma brucei brucei AnTat 1.9 trypomastigotes assessed as reduction in parasite viability incubated for 69 hrs by Alamar Blue dye based assay; type: functional, organism-based; conditions: AnTat 1.9, 69 h
How it was run: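 Bloodstream AnTat 1.9 parasites grown at 37°C, 5% CO₂ in MEM with Earle's salts (Baltz-type) plus 0.5 mM mercaptoethanol, 1.5 mM L-cysteine, 0.05 mM bathocuproine sulfate and 20% heat-inactivated horse serum. EC50 from nonlinear regression, three independent experiments in duplicate.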

[4] = Electrochemical behavior of the compound assessed as redox potential corrected toward normal hydrogen electrode by cyclic voltammetry
[5] = test system: Trypanosoma brucei brucei; experiment: Selectivity index, ratio of EC50 for bloodstream form of wild type Trypanosoma brucei brucei S427 trypomastigotes to EC50 for blood stream form of Trypanosoma brucei brucei S427 trypomastigotes overexpressing NTR; type: functional
[6] = Toxicity in Swiss mouse assessed as lesions on kidney at 25 mg/kg, po administered once daily for 5 days; type: organism-based; conditions: in vivo, 120 h
[7] = Toxicity in Swiss mouse assessed as lesions on heart at 25 mg/kg, po administered once daily for 5 days; type: organism-based; conditions: in vivo, 120 h
[8] = Half life in Swiss mouse at 25 mg/Kg, po measured up to 24 hrs by LCMS analysis; type: ADME, organism-based; conditions: in vivo
How it was run: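 Female Swiss mice, 8 weeks old, n=4, given a suspension by oral gavage at 25 mg/kg. Tail blood (100 µL, heparin) drawn at 0.5, 1, 3, 6, 9, 12 and 24 h. Samples extracted with ACN containing megalol internal standard plus QuEChERS salts. Analysed by LC-MS/MS (C8 column, negative ESI, MRM); calibration 10–1,000 ng/ml, LLOQ 10 ng/ml.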

Leishmania donovani [9] = experiment: Antileishmanial activity against Leishmania donovani BOB (MHOM/SD/62/1S-CL2D) promastigotes overexpressing NTR1 assessed as inhibition of parasite growth incubated for 72 hrs by resazurin dye based assay; type: functional, organism-based
How it was run: (§1)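 LdBOB promastigotes grown at 26 °C in modified M199; NTR1- or NTR2-overexpressing lines kept under nourseothricin (100 µg/mL). Triplicate cultures seeded at 5×10^4 parasites/mL with drug for 72 h; 50 µM resazurin added, fluorescence (ex 528/em 590 nm) read after a further 4 h.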

[10] = Permeability of the compound in pH 7.4 Prisma HT buffer at 100 uM incubated for 4 hrs by PAMPA-BBB assay method; type: ADME; conditions: read-out: permeability
Leishmania donovani [11] = experiment: Antileishmanial activity against wild type Leishmania donovani BOB (MHOM/SD/62/1S-CL2D) promastigotes assessed as inhibition of parasite growth incubated for 72 hrs by resazurin dye based assay; type: functional, organism-based; how it was run: as §1
[12] = Toxicity in Swiss mouse assessed as lesions on lung at 25 mg/kg, po administered once daily for 5 days; type: organism-based; conditions: in vivo, 120 h
Leishmania donovani [13] = experiment: Antileishmanial activity against Leishmania donovani BOB (MHOM/SD/62/1S-CL2D) promastigotes overexpressing NTR2 assessed as inhibition of parasite growth incubated for 72 hrs by resazurin dye based assay; type: functional, organism-based; how it was run: as §1
[14] = test system: Trypanosoma brucei brucei; experiment: Antitrypanosomal activity against blood stream form of Trypanosoma brucei brucei S427 trypomastigotes overexpressing NTR assessed as inhibition of parasite growth; type: functional, organism-based
Plasma proteins = experiment: Plasma protein binding incubated for 4 hrs by LCMS analysis
[15] = test system: Trypanosoma brucei brucei; experiment: Antitrypanosomal activity against bloodstream form of wild type Trypanosoma brucei brucei S427 trypomastigotes assessed as inhibition of parasite growth; type: functional, organism-based
HepG2 [16] = experiment: Genotoxicity in human HepG2 cells assessed as induction of DNA damage at 1 to 10 uM incubated for 2 to 72 hrs by alkaline comet assay; type: toxicity, cell-based; conditions: hepg2, 10 µM
How it was run: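 Cells embedded in 0.7% low-melting agarose on film. Alkaline electrophoresis at pH >13, 24 min at 0.8 V/cm, then neutralised, ethanol-fixed and SYBR Gold stained. % tail DNA is the median of 100 cells (two deposits); 1 mM MMS positive control; three independent experiments.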

[17] = Toxicity in Swiss mouse assessed as apathy occurence at 50 mg/kg, po administered once daily for 5 days measured for 1 hr; type: organism-based; conditions: in vivo
[18] = Toxicity in Swiss mouse assessed as lesions on brain at 25 mg/kg, po administered once daily for 5 days; type: organism-based; conditions: in vivo, 120 h
[19] = Thermodynamic solubility of the compound in phosphate buffer at pH 7.4 by shake flask method; type: physicochemical
How it was run: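 Shake-flask test, miniaturised: 10 µL of a 50 mM stock in 990 µL phosphate buffer pH 7.4 (ionic strength 50 mM), n=4. Shaken 24 h at room temperature, then centrifuged 12,225 × g for 5 min. Supernatant mixed 1:1 with acetonitrile and read by UV spectrophotometry at compound λmax. Quantified against a three-point calibration (0, 25, 50 µM).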

Leishmania donovani [20] = experiment: Selectivity index, ratio of EC50 for wild type Leishmania donovani BOB (MHOM/SD/62/1S-CL2D) promastigotes to EC50 for Leishmania donovani BOB (MHOM/SD/62/1S-CL2D) promastigotes overexpressing NTR1; type: functional
Trypanosoma cruzi = experiment: Antitrypanosomal activity against Trypanosoma cruzi CL Brener amastigotes infected in African green monkey Vero cells assessed as reduction in parasite growth incubated for 120 hrs at 24 hrs post-infection and measured on day 6 post-infection by hemocytometer based light microscopy; type: functional, organism-based
How it was run: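 Compounds, 2–4-fold serial dilutions over 0,1–25 µM final, applied for 120 h at 37°C. On day 6, released trypomastigotes pooled, centrifuged and counted by haemocytometer. EC50 by nonlinear regression; two experiments, triplicate wells.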

[21] = Toxicity in Swiss mouse assessed as lesions on liver at 25 mg/kg, po administered once daily for 5 days; type: organism-based; conditions: in vivo, 120 h
[22] = Microsomal stability in CD-1 mouse liver microsomes in presence of NADP measured up to 40 mins by LC-MS analysis; type: ADME, Microsome
How it was run: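 Compound incubated in duplicate with female CD-1 mouse microsomes at 37°C in 50 mM phosphate pH 7.4. Cofactors: 5 mM MgCl₂, 1 mM NADP, 0.4 U/mL G6PDH and 5 mM glucose-6-phosphate. […] Propranolol reference.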

[23] = Toxicity in orally dosed Swiss mouse administered once daily for 5 days; type: organism-based; conditions: in vivo, po

Compound: Nc1cc(C(F)(F)F)cc2cc(Br)c(=O)[nH]c12
- EC50 (Leishmania infantum): > 100 µM
- CC50 (HepG2 [1]): > 100 µM
- selectivity ratio [2]: > 11
- EC50 [3]: 8.7 µM

Compound: O=c1[nH]c2c([N+](=O)[O-])cc(Br)cc2cc1Br
- EC50 (Leishmania infantum): 6.5 µM
- CC50 (HepG2 [1]): 16.6 µM
- selectivity ratio [2]: 332
- Activity [4]: -0.37 V
- EC50 [3]: 0.05 µM

Compound: O=c1[nH]c2c([N+](=O)[O-])cc(C#CCCCO)cc2cc1Cl
- EC50 (Leishmania infantum): 10.1 µM
- CC50 (HepG2 [1]): 32.7 µM
- selectivity ratio [2]: 38
- EC50 [3]: 0.85 µM

Compound: O=c1[nH]c2c([N+](=O)[O-])cc(Br)cc2cc1Cl
- Ratio EC50 [5]: 15
- Activity [6]: Non-Toxic
- Activity [7]: Non-Toxic
- EC50 (Leishmania infantum): 6.7 µM
- CC50 (HepG2 [1]): 18.1 µM
- t1/2 [8]: 174 min
- EC50 (Leishmania donovani [9]): 0.3 µM
- Papp at 4 h, 100 µM [10]: 40.5 ×10⁻⁶ cm/s
- EC50 (Leishmania donovani [11]): 4.7 µM
- Activity [12]: Non-Toxic
- EC50 (Leishmania donovani [13]): 2.9 µM
- EC50 [14]: 0.02 µM
- Activity (Plasma proteins): 99%
- selectivity ratio [2]: 1510
- EC50 [15]: 0.3 µM
- Activity (HepG2 [16]): Non-Toxic
- Activity [17]: Toxic
- Activity [4]: -0.37 V
- Activity [18]: Non-Toxic
- Therm_solubility [19]: 21.7 µM
- EC50 [3]: 0.012 µM
- Ratio EC50 (Leishmania donovani [20]): 16
- EC50 (Trypanosoma cruzi): 0.5 µM
- Activity [21]: Non-Toxic
- t1/2 [22]: > 40 min
- NOAEL at 120 h [23]: 25 mg/kg

Compound: COc1ccc2cc(C(F)(F)F)cc([N+](=O)[O-])c2n1
- EC50 (Leishmania infantum): > 100 µM
- CC50 (HepG2 [1]): > 100 µM
- selectivity ratio [2]: > 5
- Activity [4]: -0.75 V
- EC50 [3]: 20.9 µM

Compound: O=c1ccc2cc(C(F)(F)F)cc([N+](=O)[O-])c2[nH]1
- EC50 (Leishmania infantum): 18.5 µM
- CC50 (HepG2 [1]): 41.3 µM
- selectivity ratio [2]: 24
- Activity [4]: -0.39 V
- EC50 [3]: 1.7 µM

Compound: CCCCCCCCCCCCCCCCOP(=O)([O-])OCC[N+](C)(C)C [MILTEFOSINE]
- EC50 (Leishmania infantum): 0.8 µM

Compound: C[C@@H]1[C@H](O)[C@@H](C)/C=C/C=C/C=C/C=C/C=C/C=C/C=C/[C@H](O[C@@H]2O[C@H](C)[C@@H](O)[C@H](N)[C@@H]2O)C[C@@H]2O[C@](O)(C[C@@H](O)C[C@@H](O)[C@H](O)CC[C@@H](O)C[C@@H](O)CC(=O)O[C@H]1C)C[C@H](O)[C@H]2C(=O)O [AMPHOTERICIN B]
- EC50 (Leishmania infantum): 0.06 µM

Compound: O=c1ccc2cc(Br)cc([N+](=O)[O-])c2[nH]1
- EC50 (Leishmania infantum): 11.6 µM
- CC50 (HepG2 [1]): 27.9 µM
- selectivity ratio [2]: 399
- Activity [4]: -0.4 V
- EC50 [3]: 0.07 µM

Compound: O=c1[nH]c2c([N+](=O)[O-])cccc2cc1Br
- EC50 (Leishmania donovani [9]): 0.47 µM
- EC50 (Leishmania donovani [11]): 5.9 µM
- EC50 (Leishmania donovani [13]): 4.6 µM
- EC50 [14]: 3.9 µM
- selectivity ratio [2]: 48
- EC50 [15]: 17.7 µM
- Activity [4]: -0.45 V

Compound: O=c1[nH]c2c([N+](=O)[O-])cc(C(F)(F)F)cc2cc1Br
- Ratio EC50 [5]: 7
- EC50 (Leishmania infantum): 3.9 µM
- CC50 (HepG2 [1]): 41.3 µM
- EC50 (Leishmania donovani [9]): 1.2 µM
- Papp at 4 h, 100 µM [10]: 45 ×10⁻⁶ cm/s
- EC50 (Leishmania donovani [11]): 4.1 µM
- EC50 (Leishmania donovani [13]): 4.9 µM
- EC50 [14]: 0.9 µM
- Activity (Plasma proteins): 99.4%
- selectivity ratio [2]: 206
- EC50 [15]: 6.7 µM
- Activity [4]: -0.36 V
- EC50 [3]: 0.2 µM
- Ratio EC50 (Leishmania donovani [20]): 3.5
- t1/2 [22]: > 40 min

Compound: O=c1ccc2cc(C(F)(F)F)ccc2[nH]1
- EC50 (Leishmania infantum): > 100 µM
- CC50 (HepG2 [1]): > 100 µM
- EC50 [3]: > 50 µM

Compound: O=c1[nH]c2c([N+](=O)[O-])cccc2cc1Cl
- EC50 (Leishmania infantum): 16 µM
- selectivity ratio [2]: 71
- Activity [4]: -0.47 V
- EC50 [3]: 1.2 µM
